# Results of several laboratories.
# Compare with care: the assays were run in different laboratories.
# Organism: Nakaseomyces glabratus
# Observed: microbial growth
# Strain: ATCC90030
SMILES,technique,time,IC50 [µg/mL]
CCOC(=O)c1nc2ccccc2c(=O)n1Cc1cn(-c2cccc(C)c2)nn1,broth dilution,24 h,395
C[C@@H]1[C@H](O)[C@@H](C)/C=C/C=C/C=C/C=C/C=C/C=C/C=C/[C@H](O[C@@H]2O[C@H](C)[C@@H](O)[C@H](N)[C@@H]2O)C[C@@H]2O[C@](O)(C[C@@H](O)C[C@@H](O)[C@H](O)CC[C@@H](O)C[C@@H](O)CC(=O)O[C@H]1C)C[C@H](O)[C@H]2C(=O)O,,,0.14
C[C@@H]1[C@H](O)[C@@H](C)/C=C/C=C/C=C/C=C/C=C/C=C/C=C/[C@H](O[C@@H]2O[C@H](C)[C@@H](O)[C@H](N)[C@@H]2O)C[C@@H]2O[C@](O)(C[C@@H](O)C[C@@H](O)[C@H](O)CC[C@@H](O)C[C@@H](O)CC(=O)O[C@H]1C)C[C@H](O)[C@H]2C(=O)O,broth dilution,,0.39
CCCCCOc1c(OC)cc(NC(C)CCCNC(=O)C(N)C(C)CC)c2nc(C(C)(C)C)ccc12 (stereo not shown),,,15.2
C#CCCCCCCCCCCCC(O)CC(O)CO (stereo not shown),broth dilution,,> 200
O=C(O)c1ccc(-n2cc(Cn3c(C(=O)O)nc4ccccc4c3=O)nn2)cc1,broth dilution,24 h,522
COc1cc(NC(C)CCCN)c2nc(C(C)(C)C)ccc2c1Oc1ccc(Cl)c(Cl)c1 (stereo not shown),,,19.4
CCCCCCCCCCCCCC(O)CC(O)CO (stereo not shown),broth dilution,,> 200
O=C(O)c1nc2ccccc2c(=O)n1Cc1cn(-c2ccccc2Cl)nn1,broth dilution,24 h,266
CCCCCOc1c(OC)cc(NC(C)CCCNC(=O)C(N)Cc2cc3ccccc3[nH]2)c2nc(C(C)(C)C)ccc12 (stereo not shown),,,9.72
